The values below come from ChEMBL document CHEMBL1141337, “The berkeleyacetals, three meroterpenes from a deep water acid mine waste Penicillium” (J Nat Prod, 2007).

The source made the active and inactive calls. The rule behind the calls is not given here.

For assay [1], the target named is Stromelysin-1 (Homo sapiens) (UniProt P08254). Description: Inhibition of MMP3.
A further assay deals with T1, Caspase-1 (Homo sapiens) (UniProt P29466).
T1 sequence (whole entry): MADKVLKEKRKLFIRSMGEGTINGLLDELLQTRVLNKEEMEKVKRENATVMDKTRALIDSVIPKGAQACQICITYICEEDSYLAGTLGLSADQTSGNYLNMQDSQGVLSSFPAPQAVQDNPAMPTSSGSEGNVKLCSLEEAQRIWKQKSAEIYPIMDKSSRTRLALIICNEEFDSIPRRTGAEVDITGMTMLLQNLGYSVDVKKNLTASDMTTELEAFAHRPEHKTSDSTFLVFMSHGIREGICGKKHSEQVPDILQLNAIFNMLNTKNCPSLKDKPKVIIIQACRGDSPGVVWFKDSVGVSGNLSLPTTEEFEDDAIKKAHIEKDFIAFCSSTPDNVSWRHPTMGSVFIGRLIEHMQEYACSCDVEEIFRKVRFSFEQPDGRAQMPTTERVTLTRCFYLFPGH
Description: Inhibition of caspase 1.

Another assay relates to NCI-H460. Briefly: Growth inhibition of human NCI-H460 cells. The format is functional, cell-based. The method, boiled down: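 Run by the NCI Developmental Therapeutics Program human cancer cell line screen in its single-dose–response format.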

Stromelysin-1 (Homo sapiens), sequence (P08254 100-477 limits assumed): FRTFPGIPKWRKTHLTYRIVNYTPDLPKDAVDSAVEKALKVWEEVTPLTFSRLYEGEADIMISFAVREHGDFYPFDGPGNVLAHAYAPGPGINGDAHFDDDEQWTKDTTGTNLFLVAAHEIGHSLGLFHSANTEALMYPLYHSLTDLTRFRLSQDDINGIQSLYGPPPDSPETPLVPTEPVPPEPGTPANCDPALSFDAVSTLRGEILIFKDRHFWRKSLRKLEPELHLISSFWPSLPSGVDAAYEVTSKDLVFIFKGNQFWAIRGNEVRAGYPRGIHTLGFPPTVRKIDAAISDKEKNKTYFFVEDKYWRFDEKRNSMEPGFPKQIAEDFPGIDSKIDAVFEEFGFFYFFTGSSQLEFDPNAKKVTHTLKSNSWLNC

`COC(=O)[C@]12C(=O)[C@H](C)O[C@@H]3OC(=O)[C@](C)(C[C@H]4C(C)=C5CC(=O)OC(C)(C)C5=CC[C@@]41C)[C@@H]32`: the outcome (in assay [1]; at Caspase-1 (Homo sapiens)) was Active.

Consider `C=C1[C@@]2(C)C[C@H]3[C@@]4(C)C(=CC[C@]3(C)[C@]1(C(=O)OC)C(=O)[C@@](C)(O)C2=O)C(C)(C)C(=O)C[C@H]4O`, for which the result (in assay [1]; on Caspase-1 (Homo sapiens)) was Active.

In the case of `C=C1[C@@]2(C)C[C@H]3C(C)=C4CC(=O)OC(C)(C)C4=CC[C@]3(C)[C@]1(C(=O)OC)C(=O)[C@@](C)(O)C2=O`, the outcome (in assay [1]; at Caspase-1 (Homo sapiens); in the assay with NCI-H460) was Active.

As for `C[C@@H]1O[C@@H]2OC(=O)[C@]3(C)C[C@@H]4[C@](C)(C(=O)C=C5C(=CC(=O)OC5(C)C)[C@@]45CO5)[C@H](C1=O)[C@H]23`, the result (in assay [1]; on Caspase-1 (Homo sapiens); with NCI-H460) was Active.

Take `COC(=O)[C@]12C(=O)[C@H](C)O[C@@H]3OC(=O)[C@](C)(C[C@H]4[C@]5(CO5)C5=CC(=O)OC(C)(C)C5=CC[C@@]41C)[C@@H]32`: the outcome (in assay [1]; on Caspase-1 (Homo sapiens)) was Active.
